The list is not random: actives were taken first. Their share in the collection is about 3.7%.
Kir21 inh: inhibitors of mouse Kir2.1 inward-rectifier potassium channel. AID 1672, 2009. B-score at 10 µM. HEK293-Kir2.1, FluxOR thallium flux fluorescence; stronger effect = lower value. 310,000 tested, 0.85% active. Inward rectifier potassium channel 2 (Mus musculus), P35561;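 active = fluorescence ratio B-score at or below minus 3 SD of library scores, with starting-brightness B-score within 2 SD, cut at about -4.2 in these data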;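 note: channel flux triggered by added potassium and thallium sulfate stimulus; B-score of peak minus minimum fluorescence over baseline after thallium stimulus; more negative B-score means stronger Kir2.1 block with less thallium influx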
KCNK3 block: human KCNK3 channel inhibitors, primary screen, CHO cells, FluxOR thallium flux, B-score; FluxOR fluorescence; stronger effect = lower value; B-score at 10 µM; 340,000 tested, 0.84% active;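 active = B-score under library mean minus 4 SD, starting fluorescence ratio at most library mean plus 5 SD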;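 note: more negative B-score means stronger inhibition of thallium flux through KCNK3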
KCNK9 block: KCNK9 potassium channel inhibitors, primary screen, HEK293 cells, thallium flux | FluxOR thallium flux fluorescence; stronger effect = lower value | B-score at 10 µM | 310,000 tested, 1.2% active | AID 488922, 2010;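 active = ratio B-score over 3 SD below the library mean, with starting fluorescence within 5 SD of its mean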;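 note: negative B-score means less thallium flux so channel inhibition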
Target sequence (Q9NPC2 whole entry, looked up): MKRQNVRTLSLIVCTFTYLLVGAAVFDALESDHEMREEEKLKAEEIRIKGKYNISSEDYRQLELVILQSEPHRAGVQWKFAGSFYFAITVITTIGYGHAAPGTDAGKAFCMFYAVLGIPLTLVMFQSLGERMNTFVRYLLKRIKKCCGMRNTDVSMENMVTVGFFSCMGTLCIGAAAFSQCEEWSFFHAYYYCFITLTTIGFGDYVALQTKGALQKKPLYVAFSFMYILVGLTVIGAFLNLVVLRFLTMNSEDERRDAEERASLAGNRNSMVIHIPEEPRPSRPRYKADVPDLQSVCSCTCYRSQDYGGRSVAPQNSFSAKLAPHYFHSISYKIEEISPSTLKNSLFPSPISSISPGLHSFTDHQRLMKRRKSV
KCNQ1 inh: inhibitors of human KCNQ1 channel, primary screen, cell-based, thallium flux, high-throughput; CHO-K1 KCNQ1, FluxOR thallium flux fluorescence; stronger effect = higher value; AID 2642, 2010; Potassium voltage-gated channel subfamily KQT member 1 (Homo sapiens), P51787; B-score at 10 µM; 310,000 tested, 1.3% active;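 active = compounds whose thallium flux B-score, printed positive for inhibition, exceeds three library SD while starting fluorescence stays within three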;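 note: channel opened by potassium depolarization with thallium stimulus after 20 min compound exposure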
KCNQ1 act: potentiators or activators of KCNQ1 channel, primary screen, cell-based, thallium flux, high-throughput. Potassium voltage-gated channel subfamily KQT member 1 (Homo sapiens), P51787. CHO-K1 KCNQ1, thallium flux FluxOR fluorescence; stronger effect = higher value. B-score at 10 µM. 310,000 tested, 0.35% active;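 active = fluorescence ratio B-score, a plate-corrected score, at least three library SD, with initial intensity B-score within 5 SD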
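System: Stable KCNQ1 CHO-K1 line | Incubation: 90 min dye loading and 20 min compound exposure, both at room temperature | Measure: Ratio B score | Medium: Assay buffer for compound exposure, DMSO matched across wells | Compound dosing: Single-concentration screen | Probe or stimulus: K+/Tl+ depolarizing stimulus | Measured by: Kinetic FluxOR fluorescence, 10 s baseline plus 110 s post-stimulus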
hERG protect: hERG rescue from dofetilide block, primary screen, cell-based, CHO-hERG, FluxOR thallium flux, dofetilide IC70; Voltage-gated inwardly rectifying potassium channel KCNH2 (Homo sapiens), Q12809; dofetilide IC70 present; activation (rescue from dofetilide block), less the hit threshold, % at 10 µM; 310,000 tested, 0.51% active; AID 1511, 2009;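 active = activation above the mean of controls blocked by dofetilide plus 5 SD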;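 note: thallium influx through hERG after potassium depolarization seen as dye fluorescence rise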
An asterisk follows results filed as active; i = inactive; nt = no result shown.

SMILES	Kir21 inh	KCNK3 block	KCNK9 block	KCNQ1 inh	KCNQ1 act	hERG protect
COc1cc([N+](=O)[O-])ccc1NC(=O)Nc1ccc2c(c1)OCCO2	0.87	i	i	i	i	4.6*
N=c1n(CCN2CCCCC2)c2ccccc2n1CC(O)c1ccc(Cl)c(Cl)c1 (configuration not stated)	-8.6*	i	i	i	i	-21
Cc1ccccc1-n1ncc2c(SCC(=O)NC3CCCC3)ncnc21	0.53	i	i	i	i	-4
CSc1ccc(CN(C)C(C)C(=O)NCc2ccccc2)cc1 (configuration not stated)	-9.7*	i	i	i	i	-11
S=c1[nH]cnc2scc(-c3ccc(Br)cc3)c12	-0.96	i	i	i	23*	14*
CCC(C(=O)OC(C)C(=O)Nc1ccc(Cl)cn1)c1ccccc1 (configuration not stated)	-5.8*	i	i	i	i	-7
Cc1cc(C)c2nc(N3CCCC(C(=O)NCCCN4CCOCC4)C3)sc2c1 (configuration not stated)	0.49	i	i	i	i	-10
CCOC(=O)[C@@H]1[C@H]2COc3ccc(Br)cc3[C@@H]2N2C(=O)N(c3cccc(F)c3)C(=O)[C@]12C	-0.49	i	i	i	i	-8
CCOC(=O)c1c(C(C)(C)C)oc2ccc(OCC#N)cc12	0.48	i	i	6*	i	-7
CCC1(c2ccc(F)cc2)NC(=O)N(CC(=O)N2CC(=O)Nc3ccccc32)C1=O (configuration not stated)	-0.1	i	i	i	i	-9
O=C(CN1CCN(Cc2ccccc2Cl)C1=O)NCc1ccccn1	0.16	i	i	i	i	-9
CCCN(Cc1ccco1)S(=O)(=O)c1ccc(OC)c(OC)c1	-4.9*	i	i	i	i	-12
COCCn1c(SCC(=O)Nc2cc(C)nn2-c2ccccc2)nnc1-c1ccncc1	1.4	i	i	i	i	-4
CCn1c(=S)[nH]c2sc3c(c2c1=O)CCCC3	0.01	i	i	i	35*	16*
COc1ccc(S(=O)(=O)N(Cc2ccccc2)c2ccccc2C(=O)Nc2ccccc2C(=O)NCc2ccco2)cc1	-0.47	i	-6.9*	i	i	-4
COC(=O)c1ccc(NN=Nc2ccc(C)cc2)cc1	1.5	i	i	i	i	5.1*
O=C(NCCN1CCOCC1)c1ccc(/C=C2\Sc3ccccc3N(Cc3ccccc3F)C2=O)cc1	-0.08	i	i	11*	i	-19
c1ccc(-c2nc(N3CCNCC3)nc3ccccc23)cc1	-7.2*	i	i	i	i	-11
COc1ccc(Cl)cc1-c1nc(SCC(N)=O)n[nH]1	0.99	i	i	i	i	-6
OCCNc1ncnc2c1c(-c1ccccc1)c(-c1ccccc1)n2Cc1ccco1	0.61	i	i	i	i	-20
O=C(c1ccc2c(c1)OCO2)C1CCCN(Cc2cn[nH]c2-c2cccc(F)c2)C1 (configuration not stated)	-4.2	i	i	i	i	-5
Cc1c(C(=O)c2no[n+]([O-])c2C(=O)c2cnn(C)c2C)cnn1C	-0.01	i	i	6*	i	-9
Fc1ccc(Nc2c3c(nc4ccccc24)CCC3)cc1	-5.1*	i	i	i	i	-17
Cc1scc(C(=O)N/N=C/c2ccc(Cl)s2)c1C	-0.68	i	i	i	i	-10
Cc1ccccc1[C@@H]1C(C#N)=C(N)S[C@H]1C(=O)c1ccccc1	-1.1	i	i	i	i	-10
SMILES	Kir21 inh	KCNK3 block	KCNK9 block	KCNQ1 inh	KCNQ1 act	hERG protect
CCC(C)(C)n1nnnc1C(c1cc2ccc(C)cc2[nH]c1=O)N(Cc1cccnc1)Cc1ccco1 (configuration not stated)	0.16	i	i	i	i	-1
CCN1CCN(C(=O)c2ccc(Cl)c(S(=O)(=O)N(C)c3ccccc3)c2)CC1	nt	i	nt	nt	nt	nt
COc1ccc(-c2ocnc2C(=O)N2CCN(C(=O)C(c3ccccc3)c3ccccc3)CC2)cc1	-0.06	i	i	i	i	-9
CCC1CCCCN1CCCNC(=O)CCC(=O)N1CCOc2ccccc21 (configuration not stated)	-1.4	i	i	i	i	-5
O=C(CCC1N=C2c3ccccc3N=C(SCc3ccc(Cl)cc3)N2C1=O)NCc1ccco1 (configuration not stated)	-2.5	i	-7.8*	i	i	-17
Cn1c(=O)c(C(=O)NCCc2ccccc2)c(O)c2ccccc21	0.1	i	i	i	i	-2
COC(=O)c1ccccc1NC(=S)N(Cc1ccc2c(c1)OCO2)Cc1cc2ccc(C)cc2[nH]c1=O	-0.01	i	i	6*	i	-7
NS(=O)(=O)c1ccc(NC(=O)CCC(=O)c2ccc(Cl)s2)cc1	1.1	i	i	i	i	-9
Cc1cc(C(=O)NCc2ccccc2Cl)n(-c2ccccc2)n1	0.1	i	i	i	i	-17
CCN(CC)S(=O)(=O)c1ccc(C(=O)/C=C/c2ccc(-c3ccc([N+](=O)[O-])cc3)o2)cc1	-1.1	-9.3*	i	i	i	-14
COC(=O)c1ccccc1S(=O)(=O)N1CCn2cccc2C1C (configuration not stated)	-0.78	i	i	i	i	35*
CNc1ccccc1C(=O)OC(C)C(=O)Nc1ccc(Cl)cn1 (configuration not stated)	0.23	i	i	i	12*	-8
O=C(O)CC1c2ccccc2CCN1S(=O)(=O)c1ccc(F)cc1 (configuration not stated)	0.03	i	i	i	i	-4
c1ccc(Nc2c3c(nc4ccccc24)CCC3)cc1	-4.9*	i	i	i	i	-12
Cc1ccc2c(ccc(=S)n2C)c1	0.55	i	i	i	i	-8
O=C(COC(=O)c1ccccn1)Nc1nc(-c2cccc([N+](=O)[O-])c2)cs1	0.96	i	i	i	i	-12
CN1CCN(CCOC2Cc3ccccc3Sc3ccc(Cl)cc32)CC1 (configuration not stated)	-10*	i	i	i	i	-22
CCCC1(C)NC(=O)c2ccccc2O1 (configuration not stated)	-0.63	i	i	i	i	-5
O=C(Nc1cccnc1)c1cc(-c2cccc(Cl)c2)on1	-1.4	i	i	i	i	-2
O=C(N/C(=C/c1ccc2c(c1)OCO2)C(=O)N1CCOCC1)c1cccs1	1.1	i	i	i	i	8.2*
Cc1ccc(-n2ncc3c2CCCC3NC(=O)c2csnn2)cc1C (configuration not stated)	0.85	i	i	i	i	19*
Cc1noc(C)c1NC(=O)N(C)C[C@H]1Oc2ccc(NC(=O)Cc3ccccc3)cc2C(=O)N([C@H](C)CO)C[C@@H]1C	nt	i	nt	nt	nt	nt

Assay outcomes as filed in PubChem BioAssay.
